Measured values from different studies.
Lines come from different studies, so protocols differ. pEC50, pIC50, pKd, pKi: −log10 of the molar value.
HLA class I histocompatibility antigen, B alpha chain: HLA class I histocompatibility antigen, B alpha chain (Homo sapiens, UniProt P01889)
HTR2B: 5-hydroxytryptamine receptor 2B (HTR2B, Homo sapiens, UniProt P41595)
HTR2C: 5-hydroxytryptamine receptor 2C (HTR2C, Homo sapiens, UniProt P28335)

SMILES	target	effect on	mode	method	pH	measurement	value
CC[C@H](C)[C@H](NC(=O)[C@@H]1CCCN1C(=O)[C@H](Cc1c[nH]cn1)NC(=O)[C@H](CCCCN)NC(=O)[C@H](Cc1ccccc1)NC(=O)[C@H](CC(C)C)NC(=O)[C@@H](N)CCCCN)C(=O)N[C@@H](CCC(N)=O)C(=O)N[C@@H](CC(C)C)C(=O)O	HLA class I histocompatibility antigen, B alpha chain	cell-free assay				pIC50	5.13
COc1cc2c(cc1OC)-c1c(OC)c(OC)cc3c1[C@H](C2)N(C)CC3 (racemic)	HTR2B	ligand displacement		radioligand		pKi	6.21
Nc1ncnc2c1ncn2[C@@H]1O[C@H](C[C@@H](N)CC[C@H](N)C(=O)O)[C@@H](O)[C@H]1O	mRNA cap guanine-N(7) methyltransferase (RNMT, Homo sapiens, UniProt O43148)	enzyme activity	inhibitor			pIC50	5.04
N#CC(C#N)=Cc1ccc([N+](=O)[O-])c(O)c1	Casein kinase I isoform delta (CSNK1D, Homo sapiens, UniProt P48730)	binding		SPR		pKd	< 4.30
CC(C)C[C@H](NC(=O)[C@H](CCC(N)=O)NC(=O)[C@H](CCCNC(=N)N)NC(=O)[C@H](CO)NC(=O)[C@H](Cc1ccc(O)cc1)NC(=O)[C@H](CC(C)C)NC(=O)[C@@H](N)CCCNC(=N)N)C(=O)N[C@@H](Cc1c[nH]cn1)C(=O)N[C@@H](Cc1ccccc1)C(=O)O	HLA class I histocompatibility antigen, B alpha chain	cell-free assay				pIC50	5.12
COc1cc(C(F)(F)F)c(OC)cc1C1CCCNC1 (centres unmarked)	HTR2B	G protein activation	agonist	BRET		pEC50	6.92
CC(C)C[C@H](NC(=O)[C@H](CC(C)C)NC(=O)[C@@H]1CCCN1C(=O)[C@H](C)NC(=O)[C@@H](NC(=O)[C@H](C)N)C(C)C)C(=O)N[C@@H](Cc1c[nH]cn1)C(=O)N[C@@H](CO)C(=O)N[C@H](C(=O)O)[C@@H](C)OP(=O)(O)O	Serine/threonine-protein kinase PLK1, polo-box (PLK1, Homo sapiens, UniProt P53350)	binding		MST	pH 8	pKd	7.33
CSCC[C@H](NC(=O)[C@H](CO)NC(=O)[C@H](CC(C)C)NC(=O)[C@H](CO)NC(=O)[C@H](Cc1c[nH]cn1)NC(=O)CNC(=O)[C@H](Cc1ccc(O)cc1)NC(=O)[C@H](CC(C)C)NC(=O)[C@@H](N)CCCNC(=N)N)C(=O)O	HLA class I histocompatibility antigen, B alpha chain	cell-free assay				pIC50	6.23
CC(C)CC[C@@H](O)[C@@H](C)[C@H]1CC[C@H]2[C@@H]3CC=C4C[C@@H](O)CC[C@]4(C)[C@H]3CC[C@]12C	Cholesterol side-chain cleavage enzyme, mitochondrial (CYP11A1, Homo sapiens, UniProt P05108)	binding				pKd	6.79
CC[C@H](C)[C@H](NC(=O)[C@H](CCCNC(=N)N)NC(=O)[C@H](CC(N)=O)NC(=O)[C@H](Cc1ccccc1)NC(=O)[C@@H](NC(=O)[C@@H](N)Cc1ccc(O)cc1)[C@@H](C)O)C(=O)N[C@@H](Cc1c[nH]cn1)C(=O)N[C@@H](CCC(=O)O)C(=O)N[C@@H](Cc1ccccc1)C(=O)O	HLA class I histocompatibility antigen, B alpha chain	cell-free assay				pIC50	4.36
O=C(O)CC(O)(CC(=O)O)C(=O)O	Tyrosine-protein phosphatase non-receptor type 5 (PTPN5, Homo sapiens, UniProt P54829)	enzyme activity	inhibitor			pKi	2.39
COc1cc2c3c(c1OC)-c1c(OC)ccc(Cl)c1CC3N(C)CC2 (racemic)	HTR2C	cell-free assay		radioligand		pKi	6.10
c1cncc([C@@H]2CCCN2)c1	Neuronal acetylcholine receptor; alpha3/beta4 (Rattus norvegicus, UniProt P04757+P12392)	cell-free assay		radioligand		pKi	5.89
COc1cc(CCNC2CCCc3cccc(O)c32)c(OC)cc1C#N (centres unmarked)	HTR2C	G protein activation	agonist	BRET		pEC50	5.23
CC[C@H](C)[C@H](NC(=O)[C@@H]1CCCN1C(=O)[C@H](Cc1c[nH]cn1)NC(=O)[C@H](CCCCN)NC(=O)[C@H](Cc1ccc(O)cc1)NC(=O)[C@@H](NC(=O)[C@@H](N)Cc1ccc(O)cc1)[C@@H](C)O)C(=O)N[C@@H](Cc1ccc(O)cc1)C(=O)N[C@@H](CC(C)C)C(=O)O	HLA class I histocompatibility antigen, B alpha chain	cell-free assay				pIC50	4.75
COc1cc(CCNC(c2ccccc2O)C2CC2)c(OC)cc1C#N (centres unmarked)	HTR2C	calcium signal	agonist			pEC50	< 5.00
COc1cc2c(cc1OC)CN(CCc1ccc(NC(=O)c3cccc4c(=O)c5cccc(OC)c5[nH]c34)cc1)CC2	HTR2C	cell-free assay				pKi	7.03
